This is an account of results in PMC8103808 (Journal of medicinal chemistry, 2020).

The term inhibition denotes the relative decrease from the control value, in per cent.

The structures appear in SMILES notation.

In experiment [1] the test system is U−87 MG cells. Kind of experiment: MTT growth inhibition assay in U-87 MG cells. The class given is cell-based. The following applies: Homo sapiens, read-out: MTT (% inhibition at 30 μM). In short, it runs like this: (§1)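 Cells were grown at 37 °C, 5% CO₂ in 10% FBS medium: DMEM for U-87 MG, RPMI-1640 for A-172. Duplicate wells of 3000–5000 cells were attached overnight, then exposed to 30 μM test compound for 72 h. MTT (3 mg/mL) was added for 4 h at 37 °C and formazan dissolved in DMSO before reading A570. Inhibition (%) = [1−(At−Ab)/(Ac−Ab)]×100.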
On the technique in general: Tetrazolium dyes change colour on reduction, which living cells bring about.

Experiment [2] concerns U−87 MG cells. Briefly: Bromouridine nascent RNA sequencing. The class given is cell-based, human. The following applies: 20 μM, 4 h; GSEA.
In experiment [3] the test system is A-172 cells. Kind of experiment: MTT growth inhibition assay in A-172 cells. To be noted: Homo sapiens, A 172, read-out: MTT (% inhibition at 30 μM). The format is cell-based. In short, it runs like this: as §1

Consider `Oc1c(C(c2ccncc2)N2CCCCC2)ccc2ccoc12` (stereo not drawn) [5p, 6-(Piperidin-1-yl(pyridin-4-yl)methyl)benzofuran-7-ol], for which the inhibition at 30 µM in experiment [1] was determined as 1%. Moreover, the “effect on transcription (gene set enrichment)” value in experiment [2] is listed as “upregulates transcription of genes involved in the unfolded protein response”.

For `Oc1cc2c(cc1C(c1ccccc1)N1CCCCC1)OCO2` (stereo not drawn) [6b, 6-(phenyl(piperidin-1-yl)methyl)benzo[d][1,3]dioxol-5-ol], the inhibition at 30 µM in experiment [3] was determined as 17%.
